High-throughput results deposited in PubChem BioAssay by several laboratories.
HNF4A DNA FP: change in binding of human HNF4A to DNA, primary screen, biochemical, fluorescence polarization, FITC-DNA | Hepatocyte nuclear factor 4-alpha (Homo sapiens), P41235 | 1 h | activity change, % at 10 µM | 360,000 tested, 0.3% active | AID 1224865, 2016; in the data active = activity change above about 30%, passing the limit was not always enough
Rpn11 block: Rpn11 (PSMD14) deubiquitinase inhibitors, primary screen, biochemical, fluorescence polarization, uHTS; human 26S proteasome, Ub4-pepOG fluorescence polarization; 20S core pre-blocked with epoxomicin; 360,000 tested, 0.59% active; inhibition, % at 20 µM; 26S proteasome non-ATPase regulatory subunit 14 (Homo sapiens), O00487;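 active = inhibition at 20 µM, scaled to each plate's controls, above about 33%, limit read from the data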
Target sequence (O00487 whole entry, looked up): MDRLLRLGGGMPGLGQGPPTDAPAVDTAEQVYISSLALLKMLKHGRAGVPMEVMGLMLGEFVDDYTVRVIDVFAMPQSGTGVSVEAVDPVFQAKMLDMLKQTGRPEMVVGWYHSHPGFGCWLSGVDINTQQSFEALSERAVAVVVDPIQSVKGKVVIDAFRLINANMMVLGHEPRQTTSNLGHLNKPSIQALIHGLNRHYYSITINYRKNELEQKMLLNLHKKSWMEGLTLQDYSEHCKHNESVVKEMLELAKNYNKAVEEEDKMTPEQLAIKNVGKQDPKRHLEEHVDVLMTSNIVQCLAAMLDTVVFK
ATG4B inhibitor: ATG4B protease inhibitors, primary screen, biochemical, fluorescence, uHTS; inhibition, % at 8.33 µM; Cysteine protease ATG4B (Homo sapiens), Q9Y4P1; ATG4B cleavage of LC3-PLA2, NBD-HPC fluorescence, 1 h; 340,000 tested, 0.51% active; in the data active = inhibition above about 40%
TPT1 inhibitor: Candida albicans TPT1 enzyme inhibitors, primary screen, biochemical, fluorescence polarization; tRNA 2'-phosphotransferase TPT1 (Candida albicans SC5314); recombinant caTPT1, FP RNA substrate dephosphorylation; inhibition, % at 5 µM; 300,000 tested, 0.81% active; AID 1962, 2009;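 active = inhibition above the mean of all tested compounds plus 3 SD, set per screening campaign, cut at about 24% in these data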;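 also: plate controls were DMSO alone for no effect and ferristatin control at 100 nM for full effect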
SENP1 inh: human SENP1 catalytic domain inhibitors, primary screen, biochemical, FRET, uHTS. 360,000 tested, 0.21% active. recombinant SENP1 catalytic domain, CyPet-SUMO1-YPet FRET cleavage. AID 624204, 2012. inhibition, % at 10 µM. Sentrin-specific protease 1 (Homo sapiens), Q9P0U3;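 active = inhibition at least 30% at 10 µM, raw YFP signal under a set limit, fluorescence ratio 0.5 to 1.5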;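 also: 0% = enzyme with DMSO and 100% = no enzyme wells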
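Test system: recombinant human SENP1 catalytic domain, His6-tagged / Medium: pH 8 Tris buffer with EDTA, NaCl, BME, BSA, NP40, catalase / Also added: SUMO1 FRET substrate flanked by Cypet and Ypet, 25 nM / Times: 50 min reaction at room temperature / Signal: FRET, CFP and YFP emission / Control set: no-enzyme low control and enzyme-plus-DMSO high control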
CSN deneddyl inh: inhibitors of CSN-mediated cullin deneddylation, primary screen, biochemical, fluorescence polarization, uHTS. Purified CSN, SCF-Nedd8-OG deneddylation. inhibition, % at 12.5 µM. 360,000 tested, 0.38% active;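 active = pattern-corrected inhibition above about 35%, with an unprinted fluorescence ratio check between 0.5 and 1.5, limit read from the data, passing the limit was not always enough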;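 also: 0% = enzyme with substrate and 100% = substrate without enzyme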
Target sequence (Q92905 whole entry, looked up, one chain of several): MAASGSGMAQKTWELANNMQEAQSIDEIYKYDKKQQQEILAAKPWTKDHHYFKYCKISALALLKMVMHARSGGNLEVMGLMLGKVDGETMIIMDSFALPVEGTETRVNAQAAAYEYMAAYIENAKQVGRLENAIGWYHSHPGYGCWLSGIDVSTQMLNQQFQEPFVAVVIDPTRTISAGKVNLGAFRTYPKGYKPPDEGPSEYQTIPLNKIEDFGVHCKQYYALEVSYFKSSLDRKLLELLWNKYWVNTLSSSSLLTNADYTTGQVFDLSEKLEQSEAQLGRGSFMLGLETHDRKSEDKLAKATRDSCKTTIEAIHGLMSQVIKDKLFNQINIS
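Material: human Csn5 produced in HEK293T cells; Input: enzyme 0.24 nM; Reagent: SCFSkp2-Nedd8OG substrate at 10 nM final; Dosing: 12.5 µM compound; Incubation: 90 min reaction at room temperature; Detection: fluorescence polarization of the substrate; Evaluation: % inhibition of substrate cleavage by Csn5; Control set: substrate-only high control, full reaction low control.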
TPT1 inh confirm: Candida albicans TPT1 inhibitors, confirmation, biochemical, fluorescence polarization, triplicate; shares compounds with TPT1 inhibitor; recombinant caTPT1, RNase T1 coupled; inhibition, % at 5 µM; 2,400 tested, 74% active;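 active = inhibition above the primary screen limit, the mean inhibition of all tested compounds plus 3 SD, cut at about 25% in these data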
RNase T1 inh: RNase T1 inhibitors, counter-screen for TPT1 inhibitor project, biochemical, fluorescence polarization | RNase T1 cleavage, 1536-well | 2,400 tested, 83% active | inhibition, % at 5 µM | AID 2153, 2009 | shares compounds with TPT1 inhibitor;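 active = inhibition above the solvent-only control well mean plus 3 SD, limit set per screening run, cut at about 23% in these data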;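 also: plate controls were DMSO wells with enzyme for no effect and wells without RNase T1 for full effect; inhibitors block cleavage so intact labeled substrate keeps polarization high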
Numbers without * were called inactive; x = not tested or not shown; + = active, no number. A selection: hits, their analogues and other compounds. The true share with any hit is near 2%.

SMILES	HNF4A DNA FP	Rpn11 block	ATG4B inhibitor	TPT1 inhibitor	SENP1 inh	CSN deneddyl inh	TPT1 inh confirm	RNase T1 inh
O=C(Cn1ncc2c3ccccc3n(Cc3cccc(Cl)c3)c2c1=O)NCC1CCCO1 (stereo not given)	24	x	2	29*	21	19	98*	94*
O=C1c2cccc3c(N4CCCCC4)ccc(c23)C(=O)N1c1ccc(O)cc1	-104	x	3	72*	-26	15	61*	61*
CCOC(=O)c1c(NC(=O)C2C3CCC(O3)C2C(=O)O)sc(C)c1-c1ccc(C)cc1 (stereo not given)	-1	1	1	-3	1	1	x	x
O=C(/C=C/CCc1ccc2c(c1)OCO2)N1CCCCC1	4	-2	2	x	2	6	x	x
Cc1ccc(S(=O)(=O)NC2CCSC2=O)cc1C (stereo not given)	-2	2	-12	x	1	3	x	x
COc1ccc(OC)c(/C=C2\SC(=S)N(C(C(=O)O)c3ccccc3)C2=O)c1 (stereo not given)	10	x	25	65*	-25	23	61*	72*
O=C(C[C@H]1C/C=C\CC[C@H](Cc2ccc(F)cc2)C(=O)OC[C@H]2CCCN2C1=O)NCCO	0	-6	-12	x	2	2	x	x
O=C(O)c1ccccc1C(=O)N(Cc1ccccc1)Cc1ccccc1	-1	-1	2	1	1	2	x	x
COc1ccc(OCC(=O)N/N=C(\C)c2cc3ccccc3o2)cc1	2	-2	-17	27*	0	3	24	35*
CC(C)(C)c1ccc(OCCC(=O)Nc2cccc(S(=O)(=O)NC3=NCCCCC3)c2)cc1	-2	-5	-5	x	1	3	x	x
COc1ccc(C(=O)NCc2ccc(N3CCN(C(=O)OC(C)(C)C)CC3)cc2)cc1	-4	-2	4	-3	0	-2	x	x
CNC(=O)c1[nH]cnc1C(=O)Nc1ccccn1	2	-2	-3	94*	1	-3	4	8
COc1ccc(CNC(=O)CN(c2cccc(OC)c2)S(C)(=O)=O)cc1	0	-2	4	76*	3	0	2	6
COc1ccc(N(C(=O)c2cccnc2)S(=O)(=O)c2cccc([N+](=O)[O-])c2)cc1	0	1	-4	68*	2	-1	5	7
CCC(C)(C)c1nnc(NC(=O)c2cccc([N+](=O)[O-])c2)s1	2	-2	0	-1	3	-2	x	x
CSC1=NSC2=NC(=O)/C(=C/c3coc4ccc(O)cc4c3=O)C(=N)N12	103	x	15	70*	-23	125	116*	113*
CN1CCN(S(=O)(=O)c2cccc(C(=O)Nc3sc4c(c3-c3nc5ccccc5[nH]3)CCCC4)c2)CC1	0	33	12	33*	-20	3	35*	48*
COCCCNC(=O)c1csc([C@H]2C[C@H](O)[C@@H](CO)O2)n1	-5	0	x	x	1	-2	x	x
NNc1nc2c(-c3ccc(Cl)cc3)nnn2c2ccccc12	39*	x	6	39*	-40	27	23	29*
Cc1ccc(OCC(=O)Nc2sc3c(c2C#N)CC(C)(C)NC3(C)C)cc1	3	3	-11	7	-9	5	x	x
Cc1ccc(OCC(=O)Nc2ccc(S(=O)(=O)Nc3ccccn3)cc2)c(C)c1	-3	-1	29	36*	-2	-4	3	6
COc1cc(OC)c(OC)cc1/C=C1\Oc2cc(OCC(=O)N3Cc4ccccc4C[C@H]3C(=O)O)ccc2C1=O	61*	x	-20	73*	-21	92	81*	85*
CCN(CC)C(=O)C1=C(C)N(Cc2ccc(C(C)(C)C)cc2)C(=O)C(CC(=O)NC2CCCC2)C1 (stereo not given)	-1	1	x	x	-1	-4	x	x
C=CCn1cc(/C=C/c2cc[n+](C)cc2)c2ccccc21	86	x	-12	46*	-28	-47	55*	59*
CC(=O)c1ccc(S(=O)(=O)N2CCN(C(=O)CCC3CCCC3)CC2)cc1	0	-7	4	x	3	-1	x	x
SMILES	HNF4A DNA FP	Rpn11 block	ATG4B inhibitor	TPT1 inhibitor	SENP1 inh	CSN deneddyl inh	TPT1 inh confirm	RNase T1 inh
Cc1cn([C@H]2C[C@H](O)[C@@H](/C=C/C(=O)NCCc3ccc(S(N)(=O)=O)cc3)O2)c(=O)[nH]c1=O	1	-11	x	x	-4	-6	x	x
N#C/C(=C\c1ccc(N2CCOCC2)o1)C(=O)Nc1ccc(O)cc1	217	x	-10	+	-22	182	194*	176*
Cc1nc2ccsc2c(=O)n1-c1cccc(Cl)c1	-2	1	1	2	0	1	x	x
NCCCCCNC(=O)c1[nH]cnc1C(=O)N[C@@H](Cc1ccccc1)C(=O)OCc1ccccc1	-1	-4	-14	x	1	0	x	x
COc1cc(OC)c(OC)cc1/C=C1\CC(C)C/C(=C\c2cc(OC)c(OC)cc2OC)C1=O (stereo not given)	58*	x	-10	74*	-12	31	87*	95*
Cc1cc(O)c(C(C)C)cc1N=Cc1cc([N+](=O)[O-])ccc1O	3	11	5	-5	-1	0	x	x
CCOc1ccc(N2CSC3=C(C#N)C(c4ccco4)CC(=O)N3C2)cc1 (stereo not given)	1	-1	-5	10	-1	-2	x	x
CNC(=O)/C(C#N)=C/c1c(N2CCCCCC2)nc2ccccn2c1=O	7	0	-1	36*	-33	8	51*	60*
O=C(COc1coc(CN2CCCc3ccccc32)cc1=O)Nc1ccc([N+](=O)[O-])cc1	0	-4	8	32*	-22	-1	10	17
CCN(CC)c1ccc(N=Cc2ccc([N+](=O)[O-])o2)cc1	3	9	4	9	20	-8	x	x
COc1ccc(/C=N\Nc2ccc([N+](=O)[O-])cc2)c(C(=O)O)c1OC	1	-8	-5	38*	-36	2	46*	60*
COc1ccc(C(=O)/C=C2\NCCc3cc(OC)c(OC)cc32)cc1OC	11	24	-5	53*	-112	3	18	25*
